Compounds with a hit are over-represented: about 2.9% of the library has one in this group of screens.
AI-2 QS modul: modulators of Vibrio harveyi AI-2 quorum sensing system | Vibrio harveyi JMH597 AI-2 luminescence/OD600 ratio, 9 h; hits give low values; strain lacks LuxN and CqsS sensors; 0 = neutral-control median | activity change, % at 7.5 µM | actives 0.4% (n = 300,000); in the data active = activity change below about -75%, passing the limit was not always enough; inconclusive = no clear call, values can overlap the other calls;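 note: luminescence divided by OD600 gain over 9 h not by final OD600 alone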
Runt-CBFb FRET: inhibitors of human RUNX1 Runt domain binding to CBFb; Q01196+Q13951; Cerulean-Runt/Venus-CBFb FRET ratio 530/480, 1 h; inhibition, % at 20 µM; actives 0.46% (n = 220,000);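 active = inhibition over about 50% at 20 µM in the single-dose screen, limit read from the data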;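 note: 0% = DMSO wells and 100% = excess unlabeled CBFb competitor control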
Target sequence (Q01196 whole entry, looked up, the tested form may be a part): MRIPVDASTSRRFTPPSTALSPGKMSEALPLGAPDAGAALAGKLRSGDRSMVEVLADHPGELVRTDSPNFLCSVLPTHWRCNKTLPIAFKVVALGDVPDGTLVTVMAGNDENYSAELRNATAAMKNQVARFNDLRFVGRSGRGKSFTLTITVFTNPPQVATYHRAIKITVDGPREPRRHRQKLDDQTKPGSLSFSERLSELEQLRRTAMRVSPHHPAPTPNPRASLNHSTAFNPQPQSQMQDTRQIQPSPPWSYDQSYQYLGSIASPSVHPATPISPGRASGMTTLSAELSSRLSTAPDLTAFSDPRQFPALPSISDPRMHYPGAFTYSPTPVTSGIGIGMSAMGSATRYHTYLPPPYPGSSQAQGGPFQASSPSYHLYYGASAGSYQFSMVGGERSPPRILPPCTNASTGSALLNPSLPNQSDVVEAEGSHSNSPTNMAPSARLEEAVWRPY
Target sequence (Q13951 whole entry, looked up, the tested form may be a part): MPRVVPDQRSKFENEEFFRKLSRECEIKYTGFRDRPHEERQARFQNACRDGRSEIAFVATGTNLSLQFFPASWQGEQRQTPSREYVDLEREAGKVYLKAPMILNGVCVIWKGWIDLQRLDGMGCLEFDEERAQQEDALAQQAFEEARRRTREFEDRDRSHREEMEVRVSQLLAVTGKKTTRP
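Buffer or medium: Tris pH 7.5 buffer with BSA. Assay system: Cerulean-labeled Runt domain protein. Amount: each fluorescent fusion protein 100 nM. Read-out basis: loss of energy transfer signal. Incubation: 1 h compound exposure, room temperature. Probe or stimulus: Venus-CBFb binding partner, 100 nM. Detection: FRET, excitation 422 nm, emission at 530 and 480 nm.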
Wee1 degr inh: human Wee1 degradation inhibition, primary screen; reporter increase, % at 5 µM; actives 1.2% (n = 220,000); HeLa Luc-Wee1K328M stability, luciferase luminescence; 100% = proteasome inhibitor MG132 effect; P30291; AID 1321;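 active = activation above the mean of all tested compounds plus 3 SD, set per screening run, cut at about 8.8% in these data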;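 note: cells exposed to compound for 20 h before luminescence read; 0% = DMSO alone and 100% = MG132 at 30 µM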
RanGTP-Imp inh: inhibitors of RanGTP-importin-beta interaction, primary screen, biochemical, FRET, CFP-Ran, YFP-importin-beta, homogeneous; AID 2216; cell-free CFP-Ran/YFP-importin-beta FRET ratio; actives 1.1% (n = 300,000); inhibition, % (concentration not given with the values);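 active = more than half of the replicate wells show a fall in the fluorescence ratio signal beyond about 16%, limit read from the data, passing the limit was not always enough; inconclusive = exactly half of the replicate wells pass the set limit; inactive = fewer than half of replicates pass the limit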;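 note: 0% = DMSO wells and 100% = Ran loaded with GDP instead of GTP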
proKLK7 act: activators of human kallikrein-7 zymogen; P49862; purified proKLK7, EDANS-DABCYL substrate fluorescence; 100% is mature enzyme control, 0% vehicle; AID 652039; activation, % at 7 µM; actives 0.9% (n = 370,000);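 active = activation above the mean of all tested compounds plus 3 SD, computed per campaign excluding outliers beyond control limits, cut at about 13% in these data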
Runt-SMMHC FRET: Runt domain-CBFb-SMMHC interaction inhibition. Q01196+Q13951. Cerulean-Runt/Venus-CBFb-SMMHC FRET ratio 530/480, 1 h. inhibition, % at 20 µM. actives 0.74% (n = 220,000);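 active = mean inhibition across duplicate retests at 20 µM reaching about 50%, limit read from the data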;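 note: 0% = DMSO wells and 100% = wells with excess untagged CBFb-SMMHC; inhibitors lower the FRET ratio by blocking Runt binding to CBFb-SMMHC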
YIC FRET counter: counter-screen YIC FRET for RanGTP-importin-beta inhibitors | AID 435026 | actives 40% (n = 1,000) | IC50, µM | shares compounds with RanGTP-Imp inh | Purified YIC probe, intramolecular FRET ratio YFP/CFP;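 active = fitted half-maximal inhibitory concentration no more than tenfold above the top dose tested; inconclusive = flat fit with 30 to 70% activity, or poor fit; inactive = half-maximal concentration beyond tenfold above the top dose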
An asterisk follows results filed as active; ? = inconclusive; nt = not tested or not shown.

SMILES | AI-2 QS modul | Runt-CBFb FRET | Wee1 degr inh | RanGTP-Imp inh | proKLK7 act | Runt-SMMHC FRET | YIC FRET counter
O=C(c1cc2ccccc2oc1=O)N1CCN(CCc2ccccc2)CC1 | 13 | 50 | 0 | 33* | 0 | 77* | 7.3*
CC(C)CCNC(=O)C(c1ccco1)N(Cc1ccccc1)C(=O)c1snc(C(N)=O)c1N (configuration not stated) | -2 | -4 | 0 | 30* | 1 | 6 | >50
Cc1ccc(C(=O)COc2ccc3ccc(=O)oc3c2)cc1 | 37 | -1 | -2 | 6 | 0 | 1 | nt
C=CCNC(=S)NNC(=O)c1cccc2ccccc12 | 49 | 1 | 2 | 13 | 0 | -8 | nt
Cc1ccc(S(=O)(=O)NCCN(CCNS(=O)(=O)c2ccc(C)cc2)S(C)(=O)=O)cc1 | 9 | -4 | 1 | 21* | 0 | -3 | >50
Cc1ccc(NC(=S)N2CCN(S(=O)(=O)c3ccc(F)cc3)CC2)cc1 | -2 | nt | nt | 3 | 0 | nt | nt
COc1ccc2oc(=O)c(C(=O)NCC3CCCO3)cc2c1 (configuration not stated) | 23 | 12 | -1 | 9 | -10 | 23 | nt
Cc1cc(C(=O)O)ccc1-c1ccc(/C=C2\NC(=O)N(Cc3ccccc3Cl)C2=O)o1 | 14 | 24 | -1 | 22* | nt | 68* | 0.91*
CCn1c(=O)cc(N2CCC3(CC2)OCCO3)[nH]c1=O | 12 | 3 | -2 | 24* | 1 | 1 | >50
Cc1ccc2cc(C#N)c(N3CCCN(S(=O)(=O)c4ccc(F)cc4)CC3)nc2c1 | 15 | 5 | -3 | 18* | -1 | 46 | 25*
O=C(NNc1c2ccccc2nc2ccccc12)c1ccc(Cl)cc1 | 25 | nt | nt | 20* | 0 | nt | >50
O=C(c1cccc(-c2ccccc2)c1)N1CC[C@@H](N2CCC(O)CC2)[C@H](O)C1 | 6 | nt | nt | 25* | 1 | nt | >50
CC1CCCCN1C(=S)Nc1ccc2nc3n(c(=O)c2c1)CCCCC3 (configuration not stated) | 24 | 0 | 0 | -2 | 3 | 4 | nt
O=Cc1ccc(OCc2nnsc2Cl)cc1 | 4 | 1 | 2 | -1 | 1 | -2 | nt
COCCCNc1nc2c(-c3ccc(C)cc3)nnn2c2ccccc12 | 15 | nt | nt | ? | -8 | nt | nt
Cc1cc(C(=O)N/N=C2\CC(=O)CC(C)(C)C2)n[nH]1 | 24 | -1 | -3 | 16* | 0 | -9 | >50
COc1ccc(S(=O)Cc2ccc(C(=O)NC3CC3)o2)cc1 (configuration not stated) | 15 | nt | nt | 39* | 0 | nt | >50
Cc1cc(Nc2ccccc2)nn1C(=O)c1ccccc1 | 2 | -2 | -3 | 18* | 0 | -6 | >50
COC(=O)/C(C#N)=C/c1c(N2CCN(c3ccccc3)CC2)nc2ccccn2c1=O | 17 | nt | nt | -8 | 3 | nt | nt
COc1cc(NC(=O)C2CC2)c(OC)cc1NC(=O)c1ccco1 | 9 | nt | nt | 19* | -1 | nt | >50
Cn1c2ccccc2c2nnc(NN)nc21 | 12 | 8 | -1 | -2 | 0 | 2 | nt
CN=C(Nc1cc(C)nn1CCC#N)c1ccccc1 | 17 | 1 | -3 | 19* | 0 | -3 | >50
NNc1nc(-c2ccccc2)c2cc(Br)ccc2n1 | 19 | nt | nt | -4 | 0 | nt | nt
COC(=O)CC(c1ccc(OC)c(OC)c1)c1ccc(OC)c(OC)c1 | 27 | 2 | 6 | 4 | 0 | -1 | nt
CCCn1c(SCC(=O)Nc2ccc(NC(C)=O)cc2)nc2c1c(=O)n(C)c(=O)n2C | 15 | nt | nt | 17* | 0 | nt | >50
SMILES | AI-2 QS modul | Runt-CBFb FRET | Wee1 degr inh | RanGTP-Imp inh | proKLK7 act | Runt-SMMHC FRET | YIC FRET counter
CCN(CC)S(=O)(=O)c1ccc(O)c(NC(=O)c2cc(-c3cc(OC)c(OC)c(OC)c3)nc3ccccc23)c1 | 25 | nt | nt | -4 | nt | nt | nt
CCCCn1nc2cc(C(=O)NCc3ccc(OC)cc3)ccc2c1OCC | 10 | -3 | 7 | ? | -20 | -1 | nt
Cc1cc(Cl)c(S(=O)(=O)N2CCCC2)cc1OCC(=O)NC1CCCCC1 | -4 | -3 | 2 | 24* | 0 | -1 | >50
COc1ccc2c(C)c(C(=O)N3CC[C@@H](N4CCC(O)CC4)[C@H](O)C3)oc2c1 | 9 | nt | nt | 16* | 0 | nt | >50
O=C(NC1=NCCS1)c1cc(-c2cccnc2)nc2ccccc12 | 15 | -5 | 2 | 15* | 0 | -1 | >50
O=C(CSc1nc(C(F)(F)F)cc(=O)[nH]1)N1CCCCCC1 | 39 | nt | nt | 0 | 0 | nt | nt
O=C(CC1SC(N2CCOCC2)=NC1=O)Nc1cccc(C(F)(F)F)c1 (configuration not stated) | nt | nt | nt | nt | 0 | nt | nt
O=C(CSc1nc2ccccc2s1)Nc1ccc(Cl)c(C(=O)O)c1 | 9 | 16 | -1 | 3 | 1 | 17 | nt
CCOC(=O)c1c(NC(=O)CN2CCCc3ccccc32)sc(C(C)=O)c1C | 30 | -2 | 3 | 21* | 0 | -4 | >50
COc1ccccc1NNC(=O)c1cccnc1Oc1ccccc1 | 28 | -1 | 4 | -5 | 0 | 1 | nt
Cc1cc(C)c(C#N)c(Nc2ccccc2C)n1 | -3 | nt | nt | 19* | 0 | nt | >50
O=C(NC1CCCCCC1)C(=S)NCCc1ccccc1 | 11 | 20 | 1 | 25* | 1 | -3 | >50
O=C1NC(c2cccc([N+](=O)[O-])c2)Oc2ccccc21 (configuration not stated) | 11 | 2 | 0 | 22* | -1 | 1 | >50
CC(C)(C)CN1CCC(n2nccc2NC(=O)c2ccccc2Cl)CC1 | 22 | nt | nt | 20* | -1 | nt | >50
Cc1c(C=O)cnn1CCC(=O)O | 35 | nt | 1 | 23* | 0 | nt | >50
COc1ccc(-n2c(SCC(=O)Nc3cc(C)on3)nc3c(c2=O)SC(C)C3)cc1 (configuration not stated) | nt | nt | nt | nt | 0 | nt | nt
O=C(CSc1nnc(NC(=O)c2c(F)cccc2F)s1)NC1CC1 | 20 | nt | nt | 4 | 0 | nt | nt
Oc1ccc(Cl)cc1N=Cc1sc2ccccc2c1Cl | 0 | nt | 1 | ? | -1 | 17 | nt
CCOc1ccc(NC(=O)CCC(=O)NNC(=O)Nc2ccc(Cl)cc2)cc1 | 18 | -2 | -2 | -2 | 0 | 4 | nt
CCOC(=O)c1ccc(CNC(=O)CSc2nnc(-c3ccncc3)o2)cc1 | 10 | 2 | 2 | 26* | 0 | -5 | >50

Compound activity: PubChem, several laboratories
